Activity calls are given as the source filed them. No cut-off for these calls is given here.
Columns and labels:
[1] = molecular target: Dual specificity mitogen-activated protein kinase kinase 6 (Homo sapiens) (UniProt P52564); assay: Residual activity at human MKK6 at 10 uM in presence of 10 uM ATP relative to control
Method in brief: (§1)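 Single-concentration counter-screen across a panel of 80 Ser/Thr and Tyr protein kinases. Compound was tested at 10 µM with ATP at 10 µM. Activity remaining in each kinase is expressed relative to control.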

[2] = molecular target: Ribosomal protein S6 kinase alpha-5 (Homo sapiens) (UniProt O75582); assay: Residual activity at human MSK1 at 10 uM in presence of 10 uM ATP relative to control; method in brief: as §1
Ribosomal protein S6 kinase alpha-5 (Homo sapiens), sequence (O75582 whole entry, looked up): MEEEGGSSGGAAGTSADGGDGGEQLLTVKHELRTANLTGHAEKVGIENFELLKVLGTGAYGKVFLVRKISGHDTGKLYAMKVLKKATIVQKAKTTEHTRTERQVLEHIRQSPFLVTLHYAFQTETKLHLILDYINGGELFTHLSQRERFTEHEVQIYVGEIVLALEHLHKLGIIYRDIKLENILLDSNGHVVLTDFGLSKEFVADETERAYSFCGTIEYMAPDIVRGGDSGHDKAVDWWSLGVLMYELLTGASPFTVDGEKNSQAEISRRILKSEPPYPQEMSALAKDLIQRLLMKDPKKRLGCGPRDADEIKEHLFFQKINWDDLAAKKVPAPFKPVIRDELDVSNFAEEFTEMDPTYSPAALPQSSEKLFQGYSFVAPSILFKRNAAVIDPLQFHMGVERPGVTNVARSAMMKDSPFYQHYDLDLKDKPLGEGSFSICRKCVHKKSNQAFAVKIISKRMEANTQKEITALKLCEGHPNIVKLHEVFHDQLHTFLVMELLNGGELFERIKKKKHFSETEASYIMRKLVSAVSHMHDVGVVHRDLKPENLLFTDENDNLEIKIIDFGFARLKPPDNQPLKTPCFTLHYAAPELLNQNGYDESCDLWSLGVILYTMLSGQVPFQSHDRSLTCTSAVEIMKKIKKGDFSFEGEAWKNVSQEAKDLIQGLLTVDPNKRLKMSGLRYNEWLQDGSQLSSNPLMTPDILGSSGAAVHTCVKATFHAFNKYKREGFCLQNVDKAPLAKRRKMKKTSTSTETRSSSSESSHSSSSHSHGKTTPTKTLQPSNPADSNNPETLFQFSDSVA

[3] = molecular target: 3-phosphoinositide-dependent protein kinase 1 (Homo sapiens) (UniProt O15530); assay: Residual activity at human PDK1 at 10 uM in presence of 10 uM ATP relative to control; method in brief: as §1
[4] = molecular target: RAC-beta serine/threonine-protein kinase (Homo sapiens) (UniProt P31751); assay: Residual activity at human PKBbeta at 10 uM in presence of 10 uM ATP relative to control; method in brief: as §1
[5] = molecular target: RAC-gamma serine/threonine-protein kinase (Homo sapiens) (UniProt Q9Y243); assay: Residual activity at human PKBgamma at 10 uM in presence of 10 uM ATP relative to control; method in brief: as §1
RAC-gamma serine/threonine-protein kinase (Homo sapiens), sequence (Q9Y243 whole entry): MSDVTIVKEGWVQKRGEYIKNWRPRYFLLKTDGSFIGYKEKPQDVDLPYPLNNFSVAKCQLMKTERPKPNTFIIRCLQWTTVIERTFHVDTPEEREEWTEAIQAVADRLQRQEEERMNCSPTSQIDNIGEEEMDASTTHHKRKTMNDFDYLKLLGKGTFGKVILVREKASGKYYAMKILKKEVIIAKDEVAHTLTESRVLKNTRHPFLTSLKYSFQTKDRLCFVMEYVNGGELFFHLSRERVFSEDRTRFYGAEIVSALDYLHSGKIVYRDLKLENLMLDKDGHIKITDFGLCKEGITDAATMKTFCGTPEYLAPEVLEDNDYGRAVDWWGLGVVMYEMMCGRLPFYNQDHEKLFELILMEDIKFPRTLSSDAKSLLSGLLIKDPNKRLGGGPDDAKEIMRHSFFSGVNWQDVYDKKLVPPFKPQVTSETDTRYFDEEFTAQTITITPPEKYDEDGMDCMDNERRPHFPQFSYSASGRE

[6] = molecular target: Serine/threonine-protein kinase Chk1 (Homo sapiens) (UniProt O14757); assay: Residual activity at human Chk1 at 10 uM in presence of 10 uM ATP relative to control
Serine/threonine-protein kinase Chk1 (Homo sapiens), sequence (O14757 whole entry): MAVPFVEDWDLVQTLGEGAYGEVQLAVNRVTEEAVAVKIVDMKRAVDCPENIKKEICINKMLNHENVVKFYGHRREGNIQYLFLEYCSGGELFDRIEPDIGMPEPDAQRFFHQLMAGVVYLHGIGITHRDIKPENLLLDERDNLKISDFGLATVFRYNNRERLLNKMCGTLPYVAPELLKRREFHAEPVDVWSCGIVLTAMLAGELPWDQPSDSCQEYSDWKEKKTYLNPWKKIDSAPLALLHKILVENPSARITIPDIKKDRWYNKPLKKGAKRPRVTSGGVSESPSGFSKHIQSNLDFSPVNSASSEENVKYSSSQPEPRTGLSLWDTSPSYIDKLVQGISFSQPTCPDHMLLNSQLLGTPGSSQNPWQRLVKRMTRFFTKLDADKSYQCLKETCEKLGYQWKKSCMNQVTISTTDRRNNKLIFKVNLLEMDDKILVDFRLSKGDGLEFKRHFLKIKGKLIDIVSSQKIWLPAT
Method in brief: (§2)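 Panel of Ser/Thr and Tyr protein kinases, each tested with 10 µM compound in the presence of 10 µM ATP; activity expressed relative to control.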

[7] = molecular target: Fibroblast growth factor receptor 3 (Homo sapiens) (UniProt P22607); assay: Residual activity at human FGFR3 at 10 uM in presence of 10 uM ATP relative to control; method in brief: as §2
[8] = molecular target: Inhibitor of nuclear factor kappa-B kinase subunit alpha (Homo sapiens) (UniProt O15111); assay: Residual activity at human IKKalpha at 10 uM in presence of 10 uM ATP relative to control; method in brief: as §2
Inhibitor of nuclear factor kappa-B kinase subunit alpha (Homo sapiens), sequence (O15111 whole entry): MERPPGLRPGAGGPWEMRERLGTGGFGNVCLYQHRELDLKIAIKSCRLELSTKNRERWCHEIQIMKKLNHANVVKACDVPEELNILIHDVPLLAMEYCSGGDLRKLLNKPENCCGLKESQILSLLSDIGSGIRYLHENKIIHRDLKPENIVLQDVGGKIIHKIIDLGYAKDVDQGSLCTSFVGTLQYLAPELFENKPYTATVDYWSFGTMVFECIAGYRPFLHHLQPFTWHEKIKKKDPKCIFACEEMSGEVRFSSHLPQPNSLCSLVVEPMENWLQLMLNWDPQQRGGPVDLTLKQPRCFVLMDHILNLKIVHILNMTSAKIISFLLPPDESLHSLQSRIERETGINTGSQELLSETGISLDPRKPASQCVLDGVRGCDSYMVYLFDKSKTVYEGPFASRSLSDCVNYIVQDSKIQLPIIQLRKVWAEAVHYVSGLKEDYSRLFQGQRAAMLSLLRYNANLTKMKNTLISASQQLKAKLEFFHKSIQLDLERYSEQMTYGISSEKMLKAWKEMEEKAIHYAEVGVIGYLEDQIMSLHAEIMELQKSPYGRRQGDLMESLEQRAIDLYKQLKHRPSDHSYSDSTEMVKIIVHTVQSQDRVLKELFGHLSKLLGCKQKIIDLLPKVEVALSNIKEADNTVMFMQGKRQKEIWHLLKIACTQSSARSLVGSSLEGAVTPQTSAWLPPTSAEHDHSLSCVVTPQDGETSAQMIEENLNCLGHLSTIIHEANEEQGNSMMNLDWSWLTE

[9] = molecular target: Inhibitor of nuclear factor kappa-B kinase subunit beta (Homo sapiens) (UniProt O14920); assay: Residual activity at human IKK-beta at 10 uM in presence of 10 uM ATP relative to control; method in brief: as §2
Inhibitor of nuclear factor kappa-B kinase subunit beta (Homo sapiens), sequence (O14920 whole entry): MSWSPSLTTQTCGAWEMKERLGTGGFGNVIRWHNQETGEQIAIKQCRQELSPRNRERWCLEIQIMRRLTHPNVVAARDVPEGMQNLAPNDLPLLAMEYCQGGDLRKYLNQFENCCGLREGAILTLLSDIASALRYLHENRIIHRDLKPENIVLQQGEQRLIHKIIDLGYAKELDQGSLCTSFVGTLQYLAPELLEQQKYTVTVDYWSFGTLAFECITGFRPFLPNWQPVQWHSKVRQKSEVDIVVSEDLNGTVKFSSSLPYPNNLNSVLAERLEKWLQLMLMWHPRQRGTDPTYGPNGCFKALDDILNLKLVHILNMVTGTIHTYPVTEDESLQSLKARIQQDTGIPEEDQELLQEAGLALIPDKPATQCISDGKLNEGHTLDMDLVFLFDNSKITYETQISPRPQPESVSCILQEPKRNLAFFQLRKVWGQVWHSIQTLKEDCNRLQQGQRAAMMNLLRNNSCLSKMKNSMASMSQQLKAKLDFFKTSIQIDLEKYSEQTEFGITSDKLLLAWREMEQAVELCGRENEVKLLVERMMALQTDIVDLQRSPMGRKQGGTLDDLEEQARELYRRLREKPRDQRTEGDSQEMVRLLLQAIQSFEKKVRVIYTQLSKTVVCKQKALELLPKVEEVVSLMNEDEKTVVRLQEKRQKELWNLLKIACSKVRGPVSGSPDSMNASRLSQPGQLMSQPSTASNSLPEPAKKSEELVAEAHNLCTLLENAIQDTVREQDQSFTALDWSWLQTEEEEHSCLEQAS

[10] = molecular target: Mitogen-activated protein kinase 9 (Homo sapiens) (UniProt P45984); assay: Residual activity at human JNK2-alpha-2 at 10 uM in presence of 10 uM ATP relative to control; method in brief: as §1
Mitogen-activated protein kinase 9 (Homo sapiens), sequence (P45984 whole entry, looked up): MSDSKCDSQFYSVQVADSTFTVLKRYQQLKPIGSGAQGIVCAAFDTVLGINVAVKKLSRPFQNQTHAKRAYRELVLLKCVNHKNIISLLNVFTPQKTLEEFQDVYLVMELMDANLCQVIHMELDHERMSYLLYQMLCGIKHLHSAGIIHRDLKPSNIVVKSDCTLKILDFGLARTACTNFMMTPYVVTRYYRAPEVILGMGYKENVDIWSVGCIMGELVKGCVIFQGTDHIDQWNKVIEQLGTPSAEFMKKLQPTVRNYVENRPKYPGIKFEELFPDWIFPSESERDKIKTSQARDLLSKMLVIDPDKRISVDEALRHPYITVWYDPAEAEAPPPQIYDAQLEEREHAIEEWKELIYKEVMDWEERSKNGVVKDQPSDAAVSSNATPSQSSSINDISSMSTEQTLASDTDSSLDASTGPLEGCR

[11] = molecular target: Mitogen-activated protein kinase 10 (Homo sapiens) (UniProt P53779); assay: Residual activity at human JNK3 at 10 uM in presence of 10 uM ATP relative to control; method in brief: as §1
Mitogen-activated protein kinase 10 (Homo sapiens), sequence (P53779 whole entry): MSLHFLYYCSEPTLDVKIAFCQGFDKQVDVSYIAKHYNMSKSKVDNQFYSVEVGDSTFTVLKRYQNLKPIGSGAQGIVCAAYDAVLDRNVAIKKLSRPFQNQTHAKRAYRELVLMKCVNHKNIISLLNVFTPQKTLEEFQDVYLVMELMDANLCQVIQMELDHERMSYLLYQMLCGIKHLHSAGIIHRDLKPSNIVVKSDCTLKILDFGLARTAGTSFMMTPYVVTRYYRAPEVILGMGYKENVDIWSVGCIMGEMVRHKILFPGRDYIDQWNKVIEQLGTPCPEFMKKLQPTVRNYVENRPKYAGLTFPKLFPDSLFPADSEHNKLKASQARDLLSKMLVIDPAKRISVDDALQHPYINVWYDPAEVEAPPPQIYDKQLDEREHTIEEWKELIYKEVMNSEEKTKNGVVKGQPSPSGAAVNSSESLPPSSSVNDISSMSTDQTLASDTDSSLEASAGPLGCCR

[12] = molecular target: Mitogen-activated protein kinase 1 (Homo sapiens) (UniProt P28482); assay: Residual activity at human MAPK1 at 10 uM in presence of 10 uM ATP relative to control; method in brief: as §1
[13] = molecular target: Protein kinase C iota type (Homo sapiens) (UniProt P41743); assay: Residual activity at human PKCiota at 10 uM in presence of 10 uM ATP relative to control; method in brief: as §1
[14] = molecular target: Protein kinase C theta type (Homo sapiens) (UniProt Q04759); assay: Residual activity at human PKCtheta at 10 uM in presence of 10 uM ATP relative to control; method in brief: as §1
Protein kinase C theta type (Homo sapiens), sequence (Q04759 whole entry, looked up): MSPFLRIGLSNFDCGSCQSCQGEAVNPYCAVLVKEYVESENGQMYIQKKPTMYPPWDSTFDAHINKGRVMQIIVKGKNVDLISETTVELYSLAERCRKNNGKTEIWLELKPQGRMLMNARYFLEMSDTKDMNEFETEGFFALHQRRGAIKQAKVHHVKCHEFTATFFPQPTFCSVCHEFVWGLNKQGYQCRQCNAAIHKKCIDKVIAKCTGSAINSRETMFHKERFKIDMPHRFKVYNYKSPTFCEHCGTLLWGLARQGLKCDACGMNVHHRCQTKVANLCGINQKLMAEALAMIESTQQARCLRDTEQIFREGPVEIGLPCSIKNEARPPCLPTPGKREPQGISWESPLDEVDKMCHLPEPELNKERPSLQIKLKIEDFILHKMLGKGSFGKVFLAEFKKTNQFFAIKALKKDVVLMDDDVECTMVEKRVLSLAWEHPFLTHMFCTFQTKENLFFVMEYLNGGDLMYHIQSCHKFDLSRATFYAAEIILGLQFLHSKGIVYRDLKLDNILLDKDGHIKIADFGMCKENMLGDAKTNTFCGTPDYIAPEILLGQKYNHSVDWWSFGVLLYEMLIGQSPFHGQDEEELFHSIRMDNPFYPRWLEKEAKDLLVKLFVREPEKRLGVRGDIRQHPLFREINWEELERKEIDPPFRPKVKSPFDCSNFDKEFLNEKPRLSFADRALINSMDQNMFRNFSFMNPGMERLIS

[15] = molecular target: Serine/threonine-protein kinase N2 (Homo sapiens) (UniProt Q16513); assay: Residual activity at human PRK2 at 10 uM in presence of 10 uM ATP relative to control; method in brief: as §1
[16] = molecular target: Serine/threonine-protein kinase Sgk1 (Homo sapiens) (UniProt O00141); assay: Residual activity at human SGK at 10 uM in presence of 10 uM ATP relative to control; method in brief: as §1
[17] = molecular target: BDNF/NT-3 growth factors receptor (Homo sapiens) (UniProt Q16620); assay: Residual activity at human TrkB at 10 uM in presence of 10 uM ATP relative to control; method in brief: as §1
[18] = molecular target: Tyrosine-protein kinase ABL1 (Homo sapiens) (UniProt P00519); assay: Residual activity at human Abl at 10 uM in presence of 10 uM ATP relative to control; method in brief: as §2
[19] = test system: Mast cell; assay: Inhibition of SCF-induced PKB/Akt phosphorylation in mouse mast cells at 10 uM; format: functional, cell-based
Method in brief: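 Bone marrow mast cells from 4- to 8-week-old wild-type mice, derived ≥4 weeks in 20 ng/mL SCF plus 20 ng/mL IL-3 and confirmed c-kit+ by FACS. Cells at 2.5 × 10^6/mL starved 24 h without SCF/IL-3, preincubated 20 min with compound or 1% DMSO, stimulated 15 min at 37 °C with 20 ng/mL SCF. Fixed in 1.5% paraformaldehyde, permeabilized with 0.2% Triton X-100, phospho-Ser-473 Akt read by FACS.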

[20] = test system: Rattus norvegicus; assay: Half life in rat at 10 mg/kg, iv; format: ADME, organism-based; parameters: dose 10 mg/kg, route intravenous; details: in vivo
Method in brief: (§3)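 Rats given a single 10 mg/kg dose, intravenously or orally. The compound was given as its potassium salt, prepared with KOH in THF/water, for the in vivo work.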

[21] = Half life in rat at 10 mg/kg, po; format: ADME, organism-based; parameters: dose 10 mg/kg, route oral; details: in vivo; method in brief: as §3
[22] = Metabolism in human microsome after 1 hr; format: ADME; details: microsomes, read-out: Activity
[23] = AUC in rat at 10 mg/kg, po; format: ADME, organism-based; parameters: dose 10 mg/kg, route oral; details: plasma; method in brief: as §3
[24] = molecular target: CDK6/cyclin D3 (Homo sapiens) (UniProt P30281+Q00534); assay: Residual activity at human CDK6/CyclinD3 at 10 uM in presence of 10 uM ATP relative to control; format: protein-complex assay; method in brief: as §2
[25] = molecular target: Phosphatidylinositol 4,5-bisphosphate 3-kinase catalytic subunit beta isoform (Homo sapiens, UniProt P42338); assay: Inhibition of human PI3Kbeta
[26] = species: Rattus norvegicus; assay: Residual activity at rat AMPK at 10 uM in presence of 10 uM ATP relative to control; method in brief: as §1
[27] = molecular target: Ca2+/calmodulin-dependent protein kinase II (CaM kinase II) (Rattus norvegicus) (UniProt P11275+P08413+P15791+P11730); assay: Residual activity at rat CaMK2 at 10 uM in presence of 10 uM ATP relative to control; format: protein assay
[28] = test system: THP-1; assay: Inhibition of CSF-1-induced PKB/Akt phosphorylation in THP1 cells; details: Homo sapiens

Compound: O=C1NC(=O)/C(=C/c2ccc(-c3ccc(F)cc3O)o2)S1
- Activity [1]: 105%
- Activity [2]: 72%
- Activity [3]: 104%
- Activity [4]: 103%
- Activity [5]: 96%
- Activity [6]: 94%
- Activity [7]: 121%
- Activity [8]: 82%
- Activity [9]: 89%
- Activity [10]: 97%
- Activity [11]: 86%
- Activity [12]: 103%
- Activity [13]: 84%
- Activity [14]: 102%
- Activity [15]: 95%
- Activity [16]: 98%
- Activity [17]: 98%
- Activity [18]: 92%
- Activity [19]: inactive
- T1/2 [20]: 0.65 h
- half-life [21]: 1 h
- metabolised at 1 h [22]: 10%
- AUC [23]: 847 ng·h/mL
- Activity [24]: 89%
- IC50 [25]: 20 µM
- Activity [26]: 90%
- Activity [27]: 97%
- IC50 [28]: 4.73 µM
